Sampled rows, rich in hits. Any-hit rate of the full collection: about 1.9%.
SUMO1 PPI mod: modulators of SUMO1 protein-protein interactions, primary screen, biochemical, uHTS. Small ubiquitin-related modifier 1 (Homo sapiens), P63165. SUMO1 binding to a labelled peptide, TR-FRET, 1 h. inhibition, % at 20 µM. 360,000 compounds, 0.33% hits; in the data active = inhibition above about 37%
LMPTP block: LMPTP phosphatase inhibitors, primary screen, biochemical, fluorescence intensity, uHTS. Low molecular weight phosphotyrosine protein phosphatase (Homo sapiens), P24666. recombinant LMPTP-A, OMFP fluorogenic substrate. inhibition, % at 20 µM. 360,000 compounds, 0.22% hits. AID 651560, 2012;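 active = compounds that cut the enzyme signal by at least half of the control window in the single-dose screen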;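 also: plate controls were DMSO wells with enzyme plus substrate for no effect and substrate without enzyme for full effect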
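Test system: LMPTP-A, protein tyrosine phosphatase of low molecular weight; Input: 0.625 nM enzyme; Incubation: 50 min dark incubation at room temperature; Signal: endpoint fluorescence intensity from OMFP dephosphorylation; Read-out basis: % inhibition versus control wells.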
DNMT1 inh: human DNMT1 methyltransferase inhibitors, primary screen, biochemical, molecular beacon, fluorescence, HinP1I cleavage, uHTS; inhibition (reported as % activation of signal), % at 10 µM; 360,000 compounds, 0.83% hits; AID 588458, 2011
STEP inh: STEP phosphatase inhibitors, primary screen, biochemical, fluorescence intensity, uHTS; Tyrosine-protein phosphatase non-receptor type 5 (Homo sapiens), P54829; recombinant STEP, OMFP fluorogenic substrate; inhibition, % at 20 µM; 360,000 compounds, 0.25% hits; AID 588621, 2011;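 active = inhibition at 20 µM, scaled per plate between control wells, above about 37%, limit read from the data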;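 also: 0% = DMSO with enzyme and substrate and 100% = substrate only without enzyme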
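System: STEP phosphatase, cell-free reaction; Buffer or medium: Bis-Tris pH 6.0 buffer with DTT, detergent; Incubation: 20 min at room temperature, dark; Measured by: fluorescence, 480/540 nm.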
CSN deneddyl inh: inhibitors of CSN-mediated cullin deneddylation, primary screen, biochemical, fluorescence polarization, uHTS; inhibition, % at 12.5 µM; COP9 signalosome complex subunit 5 (Homo sapiens), Q92905; AID 651999, 2013; 360,000 compounds, 0.38% hits; Purified CSN, SCF-Nedd8-OG deneddylation;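 active = pattern-corrected inhibition above about 35%, with an unprinted fluorescence ratio check between 0.5 and 1.5, limit read from the data, passing the limit was not always enough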;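 also: 0% = enzyme with substrate and 100% = substrate without enzyme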
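Assay system: Purified human Csn5 enzyme expressed in HEK293T cells | Amount: Enzyme 0.24 nM | Measured by: Fluorescence polarization readout | Medium: Tris/NaCl/DTT buffer, pH 7.5 | Compound dosing: One concentration, 12.5 µM, 0.25% DMSO | Times: 90 min incubation of compound, enzyme and substrate at room temperature | Control set: no-enzyme wells high, enzyme-with-substrate wells low | Read-out: % inhibition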
Scp-1 inhibitor: Scp-1 phosphatase inhibitors, primary screen, biochemical, colorimetric, uHTS; Carboxy-terminal domain RNA polymerase II polypeptide A small phosphatase 1 (Homo …; Recombinant Scp1, phosphopeptide, malachite green phosphate absorbance; inhibition, % at 20 µM; 340,000 compounds, 0.88% hits; AID 493091, 2011;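 active = inhibition above about 50% at 20 µM, limit read from the data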;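 also: plate controls were DMSO wells with enzyme for no effect and wells lacking enzyme for full effect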
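Times: enzyme reaction 45 min at room temperature, colour 5 min, stabilisation 30 min. Material: SCP-1 catalytic fragment, aa 76-261. Medium: Acidic Tris acetate buffer with magnesium and detergent. Signal: colorimetric free-phosphate detection, absorbance 630 nm. Read-out basis: % inhibition of SCP-1 phosphate liberation. Reagent: Phosphorylated 17-residue peptide substrate.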
CSN deneddyl val: Csn5 deneddylation inhibitors, confirmation, biochemical, fluorescence polarization, single concentration, SCF-Nedd8OG substrate | shares compounds with CSN deneddyl inh | Csn5 deneddylation of SCF-Nedd8OG, 90 min | 540 compounds, 62% hits | inhibition, % at 16.6 µM;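 also: 0% = DMSO with enzyme and 100% = no enzyme wells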
MMP-2 counter: MMP-2 protease inhibition counter-screen, confirmation, counter-screen for CSN deneddylation inhibitor project, biochemical, fluorescence, single concentration; shares compounds with CSN deneddyl inh; recombinant MMP-2, FRET substrate fluorescence, 60 min; inhibition, % at 16.6 µM; 540 compounds, 33% hits;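 active = corrected plate-normalized z-score of 5 or more, or -5 or less, or inhibition of 15% or more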;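 also: plate controls were DMSO wells with enzyme for no effect and buffer wells lacking MMP-2 for full effect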
Thrombin counter: counter-screen for CSN deneddylation inhibitors: bovine thrombin inhibition. shares compounds with CSN deneddyl inh. AID 720656. inhibition, % at 16.6 µM. 540 compounds, 49% hits. bovine thrombin cleavage of Ub4-pepOG, fluorescence polarization;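 active = inhibition at or above a set limit, with a fluorescence interference ratio between 0.5 and a set maximum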
Target sequence (P00735 whole entry, looked up): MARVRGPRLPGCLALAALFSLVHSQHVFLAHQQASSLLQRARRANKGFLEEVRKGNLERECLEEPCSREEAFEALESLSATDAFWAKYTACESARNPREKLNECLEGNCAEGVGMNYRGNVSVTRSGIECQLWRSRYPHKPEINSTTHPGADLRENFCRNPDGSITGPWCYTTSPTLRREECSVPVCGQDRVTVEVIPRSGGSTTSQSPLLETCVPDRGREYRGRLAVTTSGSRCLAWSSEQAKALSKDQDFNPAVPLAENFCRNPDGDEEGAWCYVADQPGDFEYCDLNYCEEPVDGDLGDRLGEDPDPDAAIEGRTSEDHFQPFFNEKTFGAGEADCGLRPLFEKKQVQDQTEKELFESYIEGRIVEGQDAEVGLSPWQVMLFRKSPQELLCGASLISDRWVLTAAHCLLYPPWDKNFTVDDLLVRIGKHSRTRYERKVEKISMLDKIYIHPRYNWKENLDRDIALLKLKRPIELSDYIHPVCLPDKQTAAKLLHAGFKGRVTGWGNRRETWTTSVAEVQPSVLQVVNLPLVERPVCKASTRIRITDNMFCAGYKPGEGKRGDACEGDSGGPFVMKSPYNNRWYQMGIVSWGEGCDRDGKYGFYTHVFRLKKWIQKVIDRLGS
Starred values were filed as active, the others as inactive; · = not tested or not shown; ! = repeats disagree. Rule as the data show it, unless noted: active = inhibition above about 50%; inactive = the rest.

SMILES	SUMO1 PPI mod	LMPTP block	DNMT1 inh	STEP inh	CSN deneddyl inh	Scp-1 inhibitor	CSN deneddyl val	MMP-2 counter	Thrombin counter
N#Cc1c(SCC(=O)Nc2nc3ccccc3s2)sc2c(O)cc(=O)[nH]c12	30	64*	91*	12	40*	61*	77*	11	11
N#C/C(=C\c1ccc(-c2ccc(F)cc2)o1)C(=O)Nc1nc(-c2cccs2)cs1	-16	0	28	1	-14	-7	·	·	·
O=C(Nc1ccc(Nc2ccncc2)cc1)c1ccc(Nc2ccnc3ccc([N+](=O)[O-])cc23)cc1[N+](=O)[O-]	45*	89*	23	2	54*	-7	·	36*	-14
Cc1nnc(-c2ccccc2)c(=O)n1/N=C/c1c(O)ccc2ccccc12	-12	-1	-1	0	50*	1	109*	-4	30*
CCOC(=O)C1=C(CSc2nc(-c3ccccc3)ccc2C#N)OC(N)=C(C#N)C1c1cccnc1 (stereo not drawn)	16	3	-12	-3	32	-4	·	·	·
CCS(=O)(=O)c1nn2c(N)c(/C=C3/C=CC(=O)C(OC)=C3)c(=O)nc2s1	-17	0	2	0	44*	-8	55*	5	52*
Cc1ccc(S(=O)(=O)/N=C2/NC(=O)/C(=C\c3cc(Br)cc(Br)c3O)S2)cc1	28	-1	21	-3	147*	-10	-72	-80*	-84
O=C(/C=C/c1ccc(O)c(O)c1)NC(=O)c1ccccc1O	0	1	16	0	13	15	·	·	·
O=[N+]([O-])c1ccc(N2N=C(c3ccccc3)CC2c2ccccc2O)cc1 (stereo not drawn)	-11	7	-19	-5	56*	·	51*	-7	59*
Cc1ccc(-n2nnnc2CN2CCCCC2)cc1	0	-1	1	-1	-12	7	·	·	·
c1ccc(Sc2cccc3ccccc23)c(CNC2=NCCN2)c1	-10	2	9	-4	2	29	·	·	·
NS(=O)(=O)c1cc(C(=O)NC2CCSc3ccccc32)ccc1Cl (stereo not drawn)	121*	71*	84*	100*	64*	94*	21	13	49*
CCOc1cc(/C=C2/SC(=S)NC2=O)ccc1OC(=O)c1ccco1	5	3	2	-1	58*	-3	77*	15*	3
CC(=O)c1ccc(NC(=O)CCNC(=O)c2ccc(Cl)cc2)cc1	-2	-1	-1	-1	3	-10	·	·	·
CC1(C)Cc2c(sc(NC(=O)COc3cccc4ccccc34)c2C#N)C(C)(C)N1	-43	4	26	69*	101*	-11	-28	-9	-6
O=[N+]([O-])c1ccc2[nH]ccc2c1	-19	-3	·	·	-2	·	·	·	·
CCn1cc(C(=O)N2CCCC(CO)(Cc3ccccc3C)C2)cn1 (stereo not drawn)	-3	-1	1	2	3	-4	·	·	·
Cc1nnsc1-c1c(C(=O)N2CCOCC2)c(C)nn1-c1ccccc1	10	0	-2	-1	-4	-4	·	·	·
CCC(=O)Nc1ccc(C(=O)COC(=O)c2nc3nccc(C)n3n2)cc1	25	46	109*	5	44*	72*	·	15	10
CCOC1=C/C(=C/c2c(N)n3nc(-c4ccccc4)sc3nc2=O)C=CC1=O	14	1	0	0	41*	7	6	5	64*
COc1cccc(/C=N/Nc2nnc(C)n2N)c1O	-3	0	0	-5	54*	-15	107*	8	-7
CCc1cccc(C)c1NC(=O)CSc1n[nH]c(N)n1	-1	-1	3	0	0	-4	·	·	·
CC(=O)N=c1c(C#N)cc2c(=O)n3cccc(C)c3nc2n1CCCOC(C)C	7	25	41	0	0	-4	·	·	·
CC(=O)C1CCC2C3C=CC4=CC(=O)CCC4(C)C3CCC12C (stereo not drawn)	-21	-2	2	1	0	·	·	·	·
CCN(CC)CCOC(=O)c1ccc(N/C=C(/C#N)c2nc(-c3ccc(OC)c(OC)c3)cs2)cc1	33	-2	22	16	126*	-8	-30	-42*	14
SMILES	SUMO1 PPI mod	LMPTP block	DNMT1 inh	STEP inh	CSN deneddyl inh	Scp-1 inhibitor	CSN deneddyl val	MMP-2 counter	Thrombin counter
COC1=C/C(=C/c2c(N)n3nc(-c4ccc(C)cc4)sc3nc2=O)C=CC1=O	8	2	4	4	78*	21	·	6	76*
N#CC1=C(N)SC(N)=C(C#N)C1c1ccnc2ccccc12	4	1	-9	-1	45*	-4	135*	-16	30*
CCOC(=O)Oc1ccc(/C=C2\N=C(C)OC2=O)cc1	-3	1	3	-2	-1	-6	·	·	·
COC(=O)c1ccc(CSc2nc3ccc(Cl)cc3[nH]2)o1	·	·	·	·	·	-10	·	·	·
CC(O)CN(CC(C)O)c1ccc2c(c1)Cc1cc([N+](=O)[O-])ccc1-2 (stereo not drawn)	-59	6	-13	-4	58*	-2	38	4	82*
Cc1n[nH]c(=S)n1/N=C/c1ccccc1	0	-2	0	-3	1	-9	·	·	·
O=C(CSc1nc(-c2ccccc2)nc2c1Cc1ccccc1O2)Nc1ccc(C(=O)O)cc1	70*	79*	88*	87*	48*	90*	60*	20*	10
O=C(O)c1cc(-c2ccco2)nc2ccc(Br)cc12	57*!	26	106*!	66*!	42*!	80*!	81*	7	-6

Assay outcomes: PubChem BioAssay, Sanford-Burnham Center for Chemical Genomics
